Rows were chosen to be rich in hits. Some 3.4% of all compounds tested hit in one or more screens of this group.
RanGTP-Imp inh: inhibitors of RanGTP-importin-beta interaction, primary screen, biochemical, FRET, CFP-Ran, YFP-importin-beta, homogeneous. Ran GTPase (GTP-bound) - importin-beta complex. cell-free CFP-Ran/YFP-importin-beta FRET ratio. inhibition, % (test concentration not listed). 300,000 compounds, 1.1% hits. AID 2216, 2009;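 active means more than half of the replicate wells show a fall in the fluorescence ratio signal beyond about 16%, limit read from the data, passing the limit was not always enough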;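 further: 0% = DMSO wells and 100% = Ran loaded with GDP instead of GTP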
PHOSPHO1 block: PubChem AID 1565 | recombinant PHOSPHO1, absorbance phosphatase assay | Phosphoethanolamine/phosphocholine phosphatase (Homo sapiens), Q8TCT1 | 290,000 compounds, 1.1% hits | inhibition, % at 13.3 µM; in the data active means inhibition above about 60%
Target sequence (Q8TCT1 whole entry, looked up): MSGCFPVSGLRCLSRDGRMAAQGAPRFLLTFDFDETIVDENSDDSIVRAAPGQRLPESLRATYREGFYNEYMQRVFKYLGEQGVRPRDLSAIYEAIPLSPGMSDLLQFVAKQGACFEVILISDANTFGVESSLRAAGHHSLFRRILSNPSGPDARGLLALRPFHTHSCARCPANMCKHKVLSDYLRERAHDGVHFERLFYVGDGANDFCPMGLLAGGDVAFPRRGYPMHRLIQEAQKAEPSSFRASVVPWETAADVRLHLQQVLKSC
HMGR II inh: inhibitors of E. faecalis class II HMGR, primary screen, biochemical, Enterococcus faecalis; purified E. faecalis HMGR, NADPH absorbance 340 nm kinetic; inhibition, % at 10 µM; 190,000 compounds, 0.41% hits;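 active means inhibition above a set limit, the median over all tested compounds plus 3 SD, cut at about 9.5% in these data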;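 further: enzyme runs in reverse so mevalonate oxidation gives rising NADPH absorbance; 0% = complete reaction with DMSO and 100% = background rate lacking mevalonate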
Runt-CBFb FRET: inhibitors of RUNX1 Runt–CBFb binding, primary screen, biochemical, FRET, Cerulean-Runt, Venus-CBFb, uHTS. AID 1496, 2009. 220,000 compounds, 0.46% hits. Cerulean-Runt/Venus-CBFb FRET ratio 530/480, 1 h. Runt-related transcription factor 1 (Homo sapiens) + Core-binding factor subunit beta …. inhibition, % at 20 µM;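 active means inhibition over about 50% at 20 µM in the single-dose screen, limit read from the data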;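 further: 0% = DMSO wells and 100% = excess unlabeled CBFb competitor control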
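Reagent – Venus-CBFb binding partner, 100 nM · Assay system – Cerulean-tagged RUNX1 Runt domain (FRET donor) fusion protein · Input – 100 nM per protein · Incubation – two 1 h room-temperature incubations shielded from light · Measured by – FRET fluorescence · Medium – Tris buffer pH 7.5 with salts and BSA · Benchmarks – unlabeled CBFb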
Wee1 stabilizer: Wee1 degradation inhibitors, primary screen, cell-based, HeLa, Wee1K328M-luciferase, luminescence; Wee1-like protein kinase (Homo sapiens), P30291; HeLa Luc-Wee1K328M stability; 100% = proteasome inhibitor MG132 effect; reporter increase, % at 5 µM; 220,000 compounds, 1.2% hits;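 active means activation above the mean of all tested compounds plus 3 SD, set per screening run, cut at about 8.8% in these data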;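 further: cells exposed to compound for 20 h before luminescence read; 0% = DMSO alone and 100% = MG132 at 30 µM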
Runt-SMMHC FRET: inhibitors of RUNX1 Runt–CBFb-SMMHC binding, primary screen, biochemical, FRET, Cerulean-Runt, Venus-CBFb-SMMHC, uHTS. Runt-related transcription factor 1 (Homo sapiens) + Core-binding factor subunit beta …. Cerulean-Runt/Venus-CBFb-SMMHC FRET ratio 530/480, 1 h. inhibition, % at 20 µM. 220,000 compounds, 0.74% hits;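 active means mean inhibition across duplicate retests at 20 µM reaching about 50%, limit read from the data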;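 further: 0% = DMSO wells and 100% = wells with excess untagged CBFb-SMMHC; inhibitors lower the FRET ratio by blocking Runt binding to CBFb-SMMHC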
* marks the source's active call; other numbers are inactive results; ? = inconclusive; nt = no result given.

SMILES	RanGTP-Imp inh	PHOSPHO1 block	HMGR II inh	Runt-CBFb FRET	Wee1 stabilizer	Runt-SMMHC FRET
COc1cc(NC(=O)COC(=O)CNC(=O)c2ccc(C)cc2)c(C)cc1[N+](=O)[O-]	-1.3	4.1	1.2	1.2	-0.7	-4.3
COc1ccc(N2C(=O)CC(Sc3nc4ccccc4s3)C2=O)cc1 (stereo unspecified)	2.8	-46.2	3.2	6.3	-2.1	3.9
Clc1cccc(/C=N/Nc2nnc(Cl)c3ccccc23)c1	34.2*	11.1	0.5	-2.5	2.4	3.1
CC(O)CCC(=O)NCCNC(=O)CCC(C)O (stereo unspecified)	1.6	-23.4	2.7	-0.6	-1.2	0.3
Cc1ccc2cc(C#N)c(SCC(=O)NCC3CCCO3)nc2c1 (stereo unspecified)	4.3	-1.0	-5.9	-1.1	-1.0	3.2
O=C(NCc1cccnc1)C(=O)NCC1OCCCN1S(=O)(=O)c1ccc(F)cc1 (stereo unspecified)	3.7	18.5	nt	nt	nt	nt
O=C(NCCOc1ccccc1Cl)C(=O)c1c[nH]c2ccccc12	-2.7	23.6	16.7*	-0.3	-3.4	-1.9
CC(=C/C(=O)O)/C=C/c1ccc([N+](=O)[O-])cc1	nt	8.6	-13.8	11.6	11.1*	6.8
CCn1c(NCc2ccc3c(c2)OCO3)nc2ccccc21	-2.8	65.2*	2.8	nt	-3.1	-2.7
O=C(NNS(=O)(=O)c1ccccc1)c1ccc(S(=O)(=O)N2CCCCC2)cc1	-1.5	-5.1	-0.5	-1.6	-2.2	3.2
COC(=O)c1cc(C(=O)OC)cc(N2C(=O)CC(Sc3nc(C)cc(C)n3)C2=O)c1 (stereo unspecified)	-3.9	18.9	-7.4	11.4	0.9	0.2
Fc1cccc(CSc2ccc(-c3ccco3)nn2)c1	-2.3	1.8	-2.8	41.0	3.0	31.5
Cc1c(NC(=S)NC(=O)C(C)(C)C)c(=O)n(-c2ccccc2)n1C	3.2	-10.5	-3.0	-1.3	-0.9	4.3
Cc1cc([N+](=O)[O-])ccc1NC(=O)CSc1nncn1-c1cccnc1	2.9	8.0	nt	nt	nt	nt
Cc1ccnc(NS(=O)(=O)c2ccc3ccccc3c2)n1	1.7	35.6	nt	nt	nt	nt
CN1CCN(C(=S)c2ccc(-c3cc(Cl)ccc3Cl)o2)CC1	-1.4	27.7	nt	-4.2	-2.6	-4.1
CCOC(=O)CSc1n[nH]c(NC(=O)c2cccc(C)c2)n1	-2.1	60.5*	-1.7	-2.7	1.8	4.9
CN(C)c1ccc(NC(=O)c2ccc3nsnc3c2)cc1	-2.5	74.4*	-1.4	6.0	4.6	7.6
O=C(O)c1ccc2nc(-c3ccccc3)sc2c1	-1.9	9.4	-2.6	-1.1	0.7	2.4
COc1ccc(N=Cc2c(O)n(-c3ccc(OC)cc3)c(=O)c3ccccc23)cc1	5.0	-17.9	-1.6	3.4	1.3	90.0*
CCOC(=O)c1ccc(NC(=O)Nc2ccc(F)cc2)cc1	5.5	4.9	-2.9	-0.6	10.1*	3.5
CN1CCc2c(sc(/N=C/c3ccco3)c2C(N)=O)C1	-2.5	-12.0	-1.6	106.1*	-2.9	62.5*
Cc1ccc(NC(=S)N2CCN(c3ccccc3F)CC2)c(C)c1	?	-3.4	nt	nt	nt	nt
COC(=O)C(NNc1ccccc1)(NC(=O)c1cccc(F)c1)C(F)(F)F (stereo unspecified)	0.6	99.2*	-4.8	1.9	0.6	-10.2
Cc1ccc(NC(=S)N/N=C2\CC3CC=CC23)c(C)c1 (stereo unspecified)	4.8	65.3*	0.4	nt	1.3	10.4
SMILES	RanGTP-Imp inh	PHOSPHO1 block	HMGR II inh	Runt-CBFb FRET	Wee1 stabilizer	Runt-SMMHC FRET
NC(=O)CNC(=O)c1ccc(Cl)cc1	2.9	25.4	nt	-0.6	9.1*	0.4
CC(C)CC(C(=O)O)N1C(=O)C2C3CC(C2C1=O)C1C(c2ccccc2)c2sc(=O)[nH]c2SC31 (stereo unspecified)	100.3*	11.0	-1.9	12.9	-4.0	29.3
Cc1cc2cccc(C)c2nc1SCC(=O)NNC(=O)c1ccco1	2.3	-51.4	13.9*	1.6	2.8	-2.4
O=c1cc(N2CCN(Cc3ccccc3)CC2)[nH]c(=O)n1-c1cccc(C(F)(F)F)c1	40.7*	-2.3	0.0	5.6	0.3	17.4
O=C(N/N=C/c1cn(CCOc2ccccc2)c2ccccc12)c1ccncc1	1.3	-4.6	-5.9	-7.7	0.3	-10.8
CC1=C(C(=O)Nc2ccccc2)C(c2ccco2)C(C#N)=C(SCc2ccccc2)N1 (stereo unspecified)	-0.1	-8.4	1.3	2.9	0.1	2.6
O=C(Nc1nc2ccccc2s1)c1cccc(S(=O)(=O)N2CCc3ccccc32)c1	-3.0	29.7	nt	2.2	-0.1	2.8
C/C(=N\NC(=O)c1nn(C)c(C)c1Br)c1cccc(NC(=O)c2ccoc2C)c1	1.9	2.1	-5.1	-4.4	9.8*	-0.8
Cn1c(C(=O)Nc2ccccc2)cc2sccc21	4.4	11.5	1.9	-1.0	6.4	2.5
CCN(CC)S(=O)(=O)c1ccc2c(c1)c(=O)c(C(=O)N1CCN(c3ccccn3)CC1)cn2C	3.2	32.6	nt	nt	nt	nt
COC(=O)c1ccc(C)c(NC(=O)c2nn(C)c(=O)c3ccccc23)c1	-1.3	-7.7	-1.5	-0.9	8.9*	2.2
Cc1ccc(-c2noc(C3CCCN(C(=O)c4ccc(C(C)(C)C)cc4)C3)n2)o1 (stereo unspecified)	-0.4	23.3	nt	nt	nt	nt
Cc1ccc(S(=O)(=O)CCC(=O)Nc2ccc3nc(C)sc3c2)cc1	-1.2	12.1	-0.8	1.4	10.8*	-3.9
O=C(CCCn1cnc([N+](=O)[O-])n1)Nc1ccc(F)c(Cl)c1	3.1	36.5	-3.4	0.0	9.9*	-6.2
CCOC(=O)N1CCN(C(=O)CCn2c(=S)[nH]c3ccccc3c2=O)CC1	0.5	24.2	nt	nt	nt	nt
Cc1ccc(C(=O)NCCOC23CC4CC(CC(C4)C2)C3)cc1	-3.3	23.8	1.1	-1.4	-1.1	-1.5
COc1ccc(OC)c(Nc2nc(-c3sc(NC(=O)c4ccccc4)nc3C)cs2)c1	3.1	33.8	10.6*	-0.4	-0.5	0.9
Cc1cc2nc(SCC(=O)Nc3ccccc3C(=O)O)[nH]c2cc1C	5.7	21.4	-4.9	-0.5	0.4	-0.6
COc1ccc(C(=O)NC(NC(=O)c2ccc(OC)c(OC)c2)c2ccccc2F)cc1OC	-4.7	9.5	-5.2	-2.4	9.9*	-5.0
